Measured values as given in ChEMBL document CHEMBL1123760, “Synthesis and oral antifungal activity of novel azolylpropanolones and related compounds” (1987).
Converted amounts (≈) assume the structure as drawn.

What was measured:
Format in all cases: functional
Candida albicans [1] = test: Minimum effective concentration for inhibition of pseudomycelium formation in Candida albicans; conditions: for minimal effective concentration: Candida albicans, read-out: MEC
Summary of the method: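 C. albicans KE-2 (clinical isolate) at a final 1 × 10^6 yeast cells/mL in EMEM with 20% calf serum; compounds diluted by the same microtiter system as for MICs. After incubation, wells were Giemsa-stained (5% in phosphate buffer) and read by microscope. MEC is the lowest concentration preventing typical pseudomycelium formation.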

Mus musculus [2] = test: In vivo activity against subacute systemic murine candidiasis in mice at a daose of 12.5-100 mg/kg dosage range. Value was determined at day 15 after infection; conditions: 360 h
Cavia porcellus = test: Number of skin sections yielding negative culture / total (48) (percentage) in guinea pig dermatophytosis at dose of 40 mg/kg […]. (Value is from Six skin sections cut out from each treated site)
Summary of the method: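 Guinea pigs infected with Trichophyton asteroides, four animals each with two lesion sites. Oral 40 mg/kg once daily for 10 days (day 3 to day 12). Read-out is the rate of negative cultures from infected skin sections.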

Aspergillus fumigatus = test: In vitro antifungal activity against Aspergillus fumigatus
Summary of the method: (§1)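 Broth microdilution MIC in Sabouraud's glucose broth; final inocula 1 × 10^5 cells/mL (yeast) or 1 × 10^5 conidia/mL (mold and dermatophyte).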

Mus musculus [3] = test: Ratio of in vivo number of survivors / total infected; design: reference not given here
Candida albicans [4] = test: In vitro antifungal activity against Candida albicans; summary of the method: as §1
Trichophyton benhamiae = test: In vitro antifungal activity against Trichophyton asteroides; summary of the method: as §1
[5] = Aspergillus fumigatus, read-out: MIC
[6] = Candida albicans, read-out: MIC
[7] = Trichophyton benhamiae, read-out: MIC

SMILES | minimal effective concentration (Candida albicans [1]) [µg/mL] | ED50 (Mus musculus [2]) [mg/kg] | No. total (Cavia porcellus) | MIC (Aspergillus fumigatus; [5]) [µg/mL] | No. of survivors (Mus musculus [3]) | MIC (Candida albicans [4]; [6]) [µg/mL] | MIC (Trichophyton benhamiae; [7]) [µg/mL] | MIC (Trichophyton benhamiae) [µg/mL] | MEC (Candida albicans [1]) [µg/mL] | MIC (Aspergillus fumigatus) [µg/mL] | MIC (Candida albicans [4]) [µg/mL]
CC(C)C(=O)C(O)(Cn1cncn1)c1ccc(Cl)cc1Cl (stereo not given) | 0.04 | 22.6 | 7 | 100 (≈ 305 µM) | 8 | 100 (≈ 305 µM) | 0.1 (≈ 0.305 µM) |  |  |  | 
O=C(c1ccc(Cl)cc1Cl)C(O)(Cn1cncn1)c1ccc(Cl)cc1Cl (stereo not given) | 0.16 | 32.3 | 27 | > 100 | 7 | 50 (≈ 116 µM) | 0.1 (≈ 0.232 µM) |  |  |  | 
O=C(c1ccc(Cl)cc1Cl)C(O)(Cn1cncn1)c1ccc(Cl)cc1 (stereo not given) | 0.31 |  |  | > 100 | 8 | 100 (≈ 252 µM) | 0.1 (≈ 0.252 µM) |  |  |  | 
CC(C)[C@H]1OC(=O)O[C@]1(Cn1cncn1)c1ccc(Cl)cc1Cl | 0.63 |  |  | > 100 | 8 | 100 (≈ 281 µM) | 3.1 (≈ 8.7 µM) |  |  |  | 
O=S1O[C@H](c2ccc(F)cc2)[C@](Cn2cncn2)(c2ccc(Cl)cc2Cl)O1 (stereo not given in full) | 0.04 |  |  | > 100 | 0 | > 100 | 0.1 (≈ 0.233 µM) |  |  |  | 
OC(c1ccccc1Cl)C(O)(Cn1ccnc1)c1ccccc1Cl (stereo not given) | 1.25 |  |  | 100 (≈ 275 µM) | 4 | > 100 | 0.4 (≈ 1.1 µM) |  |  |  | 
O=C(c1ccc(F)cc1)C(O)(Cn1cncn1)c1ccccc1Cl (stereo not given) | 2.5 |  |  | > 100 | 8 | 100 (≈ 289 µM) | 1.6 (≈ 4.63 µM) |  |  |  | 
O=C(c1ccc(Cl)cc1Cl)C(O)(Cn1cncn1)c1ccc(F)cc1 (stereo not given) | 0.31 | 20.2 |  | > 100 | 8 | 100 (≈ 263 µM) | 0.1 (≈ 0.263 µM) |  |  |  | 
O=S1O[C@H](c2ccc(F)cc2)[C@@](Cn2cncn2)(c2ccc(Cl)cc2Cl)O1 (stereo not given in full) | 0.04 |  |  | 50 (≈ 117 µM) | 4 | > 100 | 0.1 (≈ 0.233 µM) |  |  |  | 
O=C(c1ccccc1F)C(O)(Cn1cncn1)c1ccc(Cl)cc1Cl (stereo not given) | 0.04 |  |  | > 100 | 7 | 100 (≈ 263 µM) | 0.1 (≈ 0.263 µM) |  |  |  | 
CC(C)C(=O)C(O)(Cn1cncn1)c1ccc(Cl)cc1 (stereo in doubt; 36) | 0.04 |  |  | 12.5 (≈ 42.6 µM) | 7 | 100 (≈ 340 µM) | 0.1 (≈ 0.34 µM) |  |  |  | 
CC(C)C(=O)C(O)(Cn1cncn1)c1ccc(Cl)cc1 (stereo in doubt; 39) |  | 14.7 |  |  |  |  |  | 0.1 (≈ 0.34 µM) |  |  | 
OC(c1ccc(F)cc1)C(O)(Cn1cncn1)c1ccc(Cl)cc1Cl (stereo in doubt; 92) |  | 25.6 | 11 |  | 8 | 50 (≈ 131 µM) |  | 0.1 (≈ 0.262 µM) | 0.08 | 25 (≈ 65.4 µM) | 
CC(O)(c1ccc(F)cc1)C(O)(Cn1cncn1)c1ccc(Cl)cc1 (stereo in doubt; 162) |  |  |  |  | 8 |  |  | 0.1 (≈ 0.276 µM) | 0.08 | 100 (≈ 276 µM) | >100
CC(=O)N1CCN(c2ccc(OCC3COC(Cn4ccnc4)(c4ccc(Cl)cc4Cl)O3)cc2)CC1 (stereo not given) [KETOCONAZOLE] |  | 32.3 |  |  |  |  |  |  |  |  | 
